Experimental data from ChEMBL document CHEMBL1153051, “Peperomins as anti-inflammatory agents that inhibit the NF-kappaB signaling pathway” (Bioorg Med Chem Lett, 2009).
Activity calls are given as the source filed them. The rule behind the calls is not given here.

Assays:
A549 [1] = experiment: Antiinflammatory activity in human A549 cells assessed as reduction of IL1-induced increase in cell surface ICAM1 expression upto 100 uM preincubated for 1 hr before IL1 challenge measured after 6 hrs by ELISA; type: functional, cell-based
How it was run: (§1)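 Cell ELISA of surface ICAM-1 on A549 cells. Cells were pretreated 1 h across a concentration series, then stimulated 6 h with TNF-α (2.5 ng/mL) or IL-1 (0.25 ng/mL) with compound present. Values are means ± SD of triplicate cultures.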

A549 [2] = experiment: Antiinflammatory activity in human A549 cells assessed as reduction of TNF-alpha-induced increase in cell surface ICAM1 expression upto 100 uM preincubated for 1 hr before TNFalpha challenge measured after 6 hrs by ELISA; type: functional, cell-based; how it was run: as §1
A549 [3] = experiment: Antiinflammatory activity in human A549 cells assessed as reduction of IL1-induced cell surface ICAM1 expression upto 100 uM preincubated for 1 hr before IL1 challenge measured after 6 hrs by Western blot analysis; type: functional, cell-based
How it was run: (§2)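 A549 cells pretreated 1 h with peperomins at various concentrations, then TNF-α (2.5 ng/mL) or IL-1 (0.25 ng/mL) added for 6 h with compound still present. Whole-cell lysates were Western blotted for ICAM-1, with β-actin as loading control.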

A549 [4] = experiment: Reduction of IL1-induced COX2 expression in human A549 cells at 100 uM preincubated for 1 hr before IL1 challenge measured after 6 hrs by Western blot analysis; type: functional, cell-based
How it was run: (§3)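 Cox-2 protein was Western blotted in A549 cells, with β-actin as loading control. Cells were pretreated 1 h with compound at various concentrations, then exposed 6 h to TNF-α (2.5 ng/mL) or IL-1 (0.25 ng/mL) in its continued presence.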

A549 [5] = experiment: Antiinflammatory activity in human A549 cells assessed as reduction of TNF-alpha-induced cell surface ICAM1 expression upto 100 uM preincubated for 1 hr before TNFalpha challenge measured after 6 hrs by Western blot analysis; type: functional, cell-based; how it was run: as §2
A549 [6] = experiment: Antiinflammatory activity in human A549 cells assessed as substantial decrease in IL1-induced cell surface ICAM1 expression at > 10 uM preincubated for 1 hr before IL1 challenge measured after 6 hrs by Western blot analysis; type: functional, cell-based; how it was run: as §2
[7] = molecular target: T1, Inhibitor of nuclear factor kappa-B kinase subunit alpha (Homo sapiens) (UniProt O15111); experiment: Inhibition of N-terminal GST-fused human IkappaBalpha (1 to 54) expressed in Escherichia coli BL21
T1 sequence (whole entry): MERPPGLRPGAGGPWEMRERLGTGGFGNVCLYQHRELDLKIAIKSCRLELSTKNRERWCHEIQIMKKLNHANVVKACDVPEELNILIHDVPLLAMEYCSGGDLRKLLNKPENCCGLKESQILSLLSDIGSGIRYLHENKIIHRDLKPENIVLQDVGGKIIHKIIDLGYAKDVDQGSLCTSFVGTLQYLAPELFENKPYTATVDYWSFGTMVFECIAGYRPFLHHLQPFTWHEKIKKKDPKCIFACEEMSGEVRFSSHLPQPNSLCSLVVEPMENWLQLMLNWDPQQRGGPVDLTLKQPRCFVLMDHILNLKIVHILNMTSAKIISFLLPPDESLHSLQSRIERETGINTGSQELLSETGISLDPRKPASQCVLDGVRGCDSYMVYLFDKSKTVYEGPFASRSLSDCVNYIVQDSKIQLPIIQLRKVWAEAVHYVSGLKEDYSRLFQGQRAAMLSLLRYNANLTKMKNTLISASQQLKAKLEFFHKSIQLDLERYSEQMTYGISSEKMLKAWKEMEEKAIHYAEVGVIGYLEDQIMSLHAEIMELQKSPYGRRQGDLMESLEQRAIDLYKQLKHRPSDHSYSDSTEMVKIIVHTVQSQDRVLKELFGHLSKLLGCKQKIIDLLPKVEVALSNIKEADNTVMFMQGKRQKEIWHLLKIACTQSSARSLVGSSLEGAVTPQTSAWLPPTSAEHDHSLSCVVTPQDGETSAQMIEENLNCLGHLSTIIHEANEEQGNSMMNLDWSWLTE
How it was run: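 IKK complex was immunoprecipitated with anti-IKKα from A549 cells. Cells were pretreated 1 h with compound, then given TNF-α (2.5 ng/mL) for 15 min. Precipitates phosphorylated GST-IκBα(1–54) with or without ATP (10 µM). Phospho-substrate was detected by Western blot with anti-phospho-IκB antibody, with bands quantified relative to IKKα.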

A549 [8] = experiment: Cytotoxicity against human A549 cells upto 100 uM after 6 hrs by MTT assay; type: cell-based; conditions: a549, 6 h
How it was run: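 A549 viability by MTT after 6 h exposure to a range of compound concentrations, no cytokine. Viability given as %, means ± SD of triplicate cultures.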

A549 [9] = experiment: Reduction of TNF-alpha-induced COX2 expression in human A549 cells at 100 uM preincubated for 1 hr before TNFalpha challenge measured after 6 hrs by Western blot analysis; type: functional, cell-based; how it was run: as §3
A549 [10] = experiment: Antiinflammatory activity in human A549 cells assessed as complete decrease in TNF-alpha-induced cell surface ICAM1 expression at 100 uM preincubated for 1 hr before TNFalpha challenge measured after 6 hrs by Western blot analysis; type: functional, cell-based; how it was run: as §2
A549 [11] = experiment: Antiinflammatory activity in human A549 cells assessed as substantial decrease in TNF-alpha-induced cell surface ICAM1 expression at > 10 uM preincubated for 1 hr before TNFalpha challenge measured after 6 hrs by Western blot analysis; type: functional, cell-based; how it was run: as §2
[12] = molecular target: T2, Inhibitor of nuclear factor kappa-B kinase subunit beta (Homo sapiens) (UniProt O14920); experiment: Inhibition of human FLAG-tagged IKK-beta expressed in HEK293 cells at 0.1 to 100 uM by Western blot analysis in presence of ATP; type: cell-based
T2 sequence (whole entry): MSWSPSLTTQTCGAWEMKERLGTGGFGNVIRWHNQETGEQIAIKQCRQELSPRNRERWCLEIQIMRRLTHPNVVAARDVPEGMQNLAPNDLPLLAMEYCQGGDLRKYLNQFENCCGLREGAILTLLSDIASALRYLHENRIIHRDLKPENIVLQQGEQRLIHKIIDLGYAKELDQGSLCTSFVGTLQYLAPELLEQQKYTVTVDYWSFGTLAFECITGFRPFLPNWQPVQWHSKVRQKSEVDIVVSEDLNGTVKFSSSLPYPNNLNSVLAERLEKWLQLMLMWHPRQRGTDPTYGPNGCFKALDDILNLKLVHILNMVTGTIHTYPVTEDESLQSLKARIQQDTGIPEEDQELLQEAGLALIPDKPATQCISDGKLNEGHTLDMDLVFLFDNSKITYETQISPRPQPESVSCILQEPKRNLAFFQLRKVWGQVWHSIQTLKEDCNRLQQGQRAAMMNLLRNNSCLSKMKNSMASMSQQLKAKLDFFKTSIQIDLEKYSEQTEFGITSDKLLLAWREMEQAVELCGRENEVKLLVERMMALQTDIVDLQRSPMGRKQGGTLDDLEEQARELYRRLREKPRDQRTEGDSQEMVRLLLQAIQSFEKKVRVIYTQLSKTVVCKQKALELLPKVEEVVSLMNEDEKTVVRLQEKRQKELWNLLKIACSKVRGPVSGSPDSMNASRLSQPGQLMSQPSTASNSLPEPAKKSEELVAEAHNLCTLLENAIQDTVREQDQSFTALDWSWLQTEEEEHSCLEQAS
How it was run: (§4)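 FLAG-IKKβ was transiently overexpressed in HEK293 cells for 24 h, then immunoprecipitated with anti-FLAG antibody. Precipitates were incubated with or without compound before the kinase reaction, and the phosphorylated product was read out by Western blot.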

A549 [13] = experiment: Antiinflammatory activity in human A549 cells assessed as complete decrease in IL1-induced cell surface ICAM1 expression at 100 uM preincubated for 1 hr before IL1 challenge measured after 6 hrs by Western blot analysis; type: functional, cell-based; how it was run: as §2
MCF7 [14] = experiment: Antiinflammatory activity in human MCF7 cells assessed as inhibition of IL1-induced cell surface ICAM1 expression upto 100 uM preincubated for 1 hr before IL1 challenge measured after 6 hrs by ELISA; type: functional, cell-based
MCF7 [15] = experiment: Antiinflammatory activity in human MCF7 cells assessed as inhibition of TNF-alpha-induced cell surface ICAM1 expression upto 100 uM preincubated for 1 hr before TNFalpha challenge measured after 6 hrs by ELISA; type: functional, cell-based
A549 [16] = experiment: Antiinflammatory activity in human A549 cells assessed as reduction of TNF-alpha-induced increase in cell surface ICAM1 expression preincubated for 1 hr before TNFalpha challenge measured after 6 hrs by ELISA; type: functional, cell-based; how it was run: as §1
A549 [17] = experiment: Antiinflammatory activity in human A549 cells assessed as reduction of IL1-induced increase in cell surface ICAM1 expression preincubated for 1 hr before IL1 challenge measured after 6 hrs by ELISA; type: functional, cell-based; how it was run: as §1
MCF7 [18] = experiment: Cytotoxicity against human MCF7 cells upto 100 uM after 6 hrs by MTT assay; type: cell-based; conditions: mcf7, 6 h
A549 [19] = experiment: Selectivity for inhibition of IL1-induced cell surface ICAM1 expression over inhibition of IL1-induced COX2 expression in human A549 cells; type: functional
A549 [20] = experiment: Inhibition of IL1-induced IKKalpha expression in human A549 cells at 100 uM preincubated for 1 hr before IL1 challenge measured after 5 to 30 mins by Western blot analysis; type: functional, cell-based
A549 [21] = experiment: Selectivity for inhibition of TNF-alpha-induced cell surface ICAM1 expression over inhibition of TNF-alpha-induced COX2 expression in human A549 cells; type: functional
[22] = molecular target: T3, NF-kappa-B inhibitor alpha (Homo sapiens) (UniProt P25963); experiment: Inhibition of IL1-stimulated IkappaBalpha degradation in human A549 cells at 0.1 to 100 uM preincubated for 1 hr before IL1 challenge measured after 10 mins by Western blot analysis; type: cell-based
T3 sequence (whole entry): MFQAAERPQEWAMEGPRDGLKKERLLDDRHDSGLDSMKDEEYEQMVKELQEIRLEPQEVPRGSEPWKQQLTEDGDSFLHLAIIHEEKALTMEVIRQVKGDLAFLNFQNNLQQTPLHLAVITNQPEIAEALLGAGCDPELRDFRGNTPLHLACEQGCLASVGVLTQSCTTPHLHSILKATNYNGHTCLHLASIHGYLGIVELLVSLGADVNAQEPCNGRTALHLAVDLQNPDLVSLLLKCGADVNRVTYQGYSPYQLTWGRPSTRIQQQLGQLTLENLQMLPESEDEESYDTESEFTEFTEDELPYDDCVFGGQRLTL

A549 [23] = experiment: Inhibition of TNF-alpha-induced IKK-beta expression in human A549 cells at 100 uM preincubated for 1 hr before TNFalpha challenge measured after 5 to 30 mins by Western blot analysis; type: functional, cell-based
A549 [24] = experiment: Inhibition of IL1-induced IKK-beta expression in human A549 cells at 100 uM preincubated for 1 hr before IL1 challenge measured after 5 to 30 mins by Western blot analysis; type: functional, cell-based
[25] = molecular target: T3, NF-kappa-B inhibitor alpha (Homo sapiens); experiment: Inhibition of TNF-alpha-stimulated IkappaBalpha degradation in human A549 cells at 0.1 to 100 uM preincubated for 1 hr before TNFalpha challenge measured after 15 mins by Western blot analysis
A549 [26] = experiment: Inhibition of TNF-alpha-induced IKKalpha expression in human A549 cells at 100 uM preincubated for 1 hr before TNFalpha challenge measured after 5 to 30 mins by Western blot analysis; type: functional, cell-based
[27] = molecular target: T2, Inhibitor of nuclear factor kappa-B kinase subunit beta (Homo sapiens); experiment: Inhibition of human FLAG-tagged IKK-beta expressed in HEK293 cells at 50 uM by Western blot analysis in presence of ATP; type: cell-based; how it was run: as §4

Compound | Activity (A549 [1]) | Activity (A549 [2]) | Activity (A549 [3]) | Activity (A549 [4]) | Activity (A549 [5]) | Activity (A549 [6]) | inhibition [7] | Activity (A549 [8]) | Activity (A549 [9]) | Activity (A549 [10]) | Activity (A549 [11]) | inhibition [12] | Activity (A549 [13]) | Activity (MCF7 [15]) | Activity (A549 [16]) | Activity (A549 [17]) | Activity (MCF7 [18]) | other results
COc1cc([C@@H](c2cc(OC)c3c(c2)OCO3)[C@@H]2COC(=O)[C@H]2C)cc(OC)c1OC | inactive | inactive | inactive | inactive | inactive |  |  |  |  |  |  |  |  |  |  |  |  | 
C=C1C(=O)OC[C@H]1[C@@H](c1cc(OC)c(OC)c(OC)c1)c1cc(OC)c2c(c1)OCO2 [2,6-DIDEHYDROPEPEROMIN B] |  |  |  |  |  | Active | Active | Toxic | Active | Active | Active | inactive | Active | Active | Dose-dependent effect | Dose-dependent effect | Non-toxic | inhibition (MCF7 [14]): Active
C=C1C(=O)OC[C@H]1C(c1cc(OC)c2c(c1)OCO2)c1cc(OC)c2c(c1)OCO2 [PEPEROMIN E] |  |  |  |  |  | Active | Active | Toxic | Active | Active | Active | inactive | Active | Active | Dose-dependent effect | Dose-dependent effect | Non-toxic | fold change (FC) (A549 [19]): 10; inhibition (A549 [20]): inactive; fold change (FC) (A549 [21]): 10; Activity (MCF7 [14]): Active; inhibition [22]: Active; Activity (A549 [23]): inactive; inhibition (A549 [24]): inactive; inhibition [25]: Active; inhibition (A549 [26]): inactive
CCCCC/C=C/C=C1/C(=O)C=C[C@@H]1C/C=C\CCCC(=O)O |  |  |  |  |  |  |  |  |  |  |  |  |  |  |  |  |  | inhibition [27]: Active
COc1cc(C(c2cc(OC)c3c(c2)OCO3)[C@@H]2COC(=O)[C@H]2C)cc2c1OCO2 | inactive | inactive | inactive | inactive | inactive |  |  |  |  |  |  |  |  |  |  |  |  | 
